Assay [1] deals with tumors harboring FGFR abnormalities. The note with it: mice with tumors metastasized to the lung; cited from earlier work.
In assay [2] the test system is FGFR pathway. Description: Pharmacodynamic markers of FGFR pathway inhibition. The assay is classed as in vivo, human. The note with it: QD. In outline: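 Blood was drawn before dosing in cycles 0, 1 and later odd cycles, and after the cycle 0 dose on days 1-4. FGF23 was measured by solid-phase sandwich ELISA (mouse anti-human FGF23 capture, peroxidase-conjugated mouse anti-human FGF23 detection, colorimetric). 1,25-(OH)2-vitamin D was measured by double-antibody RIA (sheep antibody 16-18 h, 125I tracer, cellulose-conjugated donkey anti-sheep IgG, γ-counting). Serum phosphate was also tracked.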

Bounds are passed on as bounds.

For `CNC(=O)n1ccc2cc(Oc3ccnc(NC(=O)c4ccc(C5CCN(CCO)CC5)cc4)c3)c(OCCOC)cc21` [E7090], the Survival effect entry in assay [1] is recorded as “significantly prolonged survival effect”. The “Doses with sufficient FGFR pathway inhibition” value in assay [2] was at least 100 mg.

The values above are taken from PMC7004556 (Cancer Science, 2020).
